Each structure is given as a SMILES string.

Here are results for 96 molecules from ChEMBL document CHEMBL4513216, “Probing the Open Global Health Chemical Diversity Library for Multistage-Active Starting Points for Next-Generation Antimalarials” (ACS Infect Dis, 2020).

The nature of this series: Toxicity liver stage against HepG2, at 10uM. Also noted: test concentration 10 uM, cell line HepG2-A16-CD81EGFP. To be noted: human, HepG2-A16-CD81EGFP cells; read-out: INHIBITION
The series is classed as cell-based. Summed up:
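Uninfected HepG2-A16-CD81EGFP cells, 3 × 10^3 per well, 1536-well, plated on prespotted compound at 10 μM final, parasite-free screening media added to match infected plates; puromycin 10 μM positive, DMSO 0.5% negative; run in parallel with 48 h PbLuc assay at 37 °C, 5% CO2; viability by CellTiter-Glo luminescence, normalized to controls.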
As to `CN(CCc1ccccc1)Cc1nc(-c2cnccn2)no1`, the cytotoxicity at 10 µM is -0.911%.
Regarding `COc1ccc(-c2ccc(C(=O)NCCCC(N)=O)c(F)c2)c(F)c1`, the cytotoxicity at 10 µM was found to be 0.393%.
Take `Cc1cnc(N2CCC(OCCN3CCCCC3)C2)nc1C` (stereo unspecified): the cytotoxicity at 10 µM is -43.9%.
The figure for `CC(C)n1ccc(-c2cc(C(=O)NC3CC3)c3ccccn23)n1` is -5.4%.
Regarding `c1cn(Cc2nnc(C3CCN(C4CCNCC4)CC3)n2C2CC2)cn1`, the cytotoxicity at 10 µM stood at 1.74%.
Then `COCCn1ccnc1C1CCCN(c2ncnc3c(C)csc23)C1` (stereo unspecified), with 2.57%; and `Cc1ccsc1C(=O)N1CCC(Nc2cccnc2)CC1`, with -136%; and `CN(C)CCCNC(=O)c1cc(Cl)ccc1Cl`, with -6.56%.
As for `CCS(=O)(=O)NCCNCc1cc(F)ccc1Br`, the cytotoxicity at 10 µM came out at 1.58%.
Regarding `O=C(O)c1ccccc1C1CCN(C2Cc3ccccc3C2)C1` (stereo unspecified), the cytotoxicity at 10 µM was 12.7%.
With `CC(C)CN1CC(C(=O)N(C)CCc2cn[nH]c2)CC1=O` (stereo unspecified), the cytotoxicity at 10 µM is -4.1%.
The figure for `CCNc1nc2cn(-c3ccc(OC(F)(F)F)cc3)c(=O)c-2c[nH]1` is 11.8%.
As for `CN(C)c1nc(CNC(=O)NC2CCc3ccccc32)cs1` (stereo unspecified), the cytotoxicity at 10 µM was -3.41%.
The figure for `O=C(O)c1ccccc1-c1c(-c2ccccc2)ncn1C[C@H]1CCCN1` is 6.07%; for `CC(=O)NCC(=O)N1Cc2cc(-c3cc[nH]n3)ccc2C1c1cnco1` (stereo unspecified) it is 13.5%; for `CCn1nc(C)c2nnn(CC(=O)Nc3cccc(C)c3)c(=O)c21` it is 10.1%.
For the molecule `CC(C)c1nnc2n1CCN(Cc1cccc3c1OCCO3)C2`, the cytotoxicity at 10 µM is -1.26%.
Turning to `Cc1cnc(CNCc2cnc(-c3ccccc3C)s2)cn1`, the cytotoxicity at 10 µM is -0.37%.
Take `O=C(c1ccccc1)N1CCO[C@@H]2CN(Cc3ccc[nH]3)C[C@@H]2C1`: the cytotoxicity at 10 µM is -98%.
As for `NC(=O)C1(CNCc2csc(-c3cccs3)n2)CCOCC1`, the cytotoxicity at 10 µM was -19.3%.
As to `Cc1cc(NC(=O)CN2CCN(c3nccs3)C(C)C2)n(C)n1` (stereo unspecified), the cytotoxicity at 10 µM is -4.2%.
The figure for `Cc1ccccc1CCNC(=O)C1CC(=O)N(CC(F)(F)F)C1` (stereo unspecified) is -6.17%; for `Cc1nc(-c2ccc(S(=O)(=O)N3CCCCC3)cc2)co1` it is -2.5%.
Consider `COc1cc(CN(C)C(=O)NCc2cccnc2OC)ccc1SC`, for which the cytotoxicity at 10 µM was -8.82%.
In the case of `CCC(=O)NC1CCCN(C(=O)Nc2cc(-c3ccccc3)on2)C1` (stereo unspecified), the cytotoxicity at 10 µM was determined as 6.64%.
Consider `Cc1cc(N2CCC(C(=O)O)(n3ccc(C(C)C)n3)CC2)nc(N)n1`, for which the cytotoxicity at 10 µM is 0.445%.
Then `CC(C)CN(Cc1cnn(C)c1)C(=O)C1COc2ccccc2C1` (stereo unspecified), with 0.956%; and `COC(=O)c1ccc(OC)c(Cn2cc(N)cn2)c1`, with -7.8%; and `Cc1ccc(CN(C)C(=O)c2ccc(NC3CC3)nc2)o1`, with -5.57%.
Regarding `CC(=O)Nc1cc(C(=O)N2CCOCC2c2ccc(C)o2)ccc1F` (stereo unspecified), the cytotoxicity at 10 µM was -3.08%.
Turning to `COCCC(=O)N1CCC(c2noc3nc(C)cc(C(F)(F)F)c23)CC1`, the cytotoxicity at 10 µM was 4.45%.
`CN1CC[C@H]2OCC[C@@H](C(=O)NCc3ccco3)[C@@H]2C1`: the cytotoxicity at 10 µM was -78%.
With `CCCN1CCN(C(=O)c2ccc3nc(C)oc3c2)[C@H]2CS(=O)(=O)C[C@H]21`, the cytotoxicity at 10 µM was -23.2%.
For `O=C(c1sccc1Br)N1CCOCC1`, the cytotoxicity at 10 µM is -2.34%.
Consider `c1cc2cc[nH]c2c(CC2CN(Cc3cscn3)C2)n1`, for which the cytotoxicity at 10 µM came to 13.8%.
The figure for `Cc1nn(C)c2ncnc(NCC(O)CN3CCCCC3)c12` (stereo unspecified) is 1.2%; for `O=C1CC(NCc2ccccn2)CN1CCc1ccc(F)cc1` (stereo unspecified) it is 7.18%; for `CCc1cc(=O)n(CC(=O)N2CCCC2)c(-c2ccccc2)n1` it is 7.25%.
`O=C(NCc1nc(C2CC2)no1)N1CCOC(c2ccccc2F)C1` (stereo unspecified): the cytotoxicity at 10 µM was -53.7%.
Take `C=c1ncsc1=C1NN=C(C2CCCN2C(=O)CCn2ccc(C)n2)O1` (stereo unspecified): the cytotoxicity at 10 µM is 1.66%.
Consider `CC(=O)c1ccc(N2CCN(C(=O)c3cc(C(C)C)nn3C)CC2)cc1`, for which the cytotoxicity at 10 µM was determined as 11%.
For `CCc1ccc(CNC[C@H]2C[C@@H](CO)N(C)[C@H]2c2ccccc2F)o1`, the cytotoxicity at 10 µM is -3.09%.
For the molecule `Cc1cnc(-c2nc(-c3cccc(CN4CCOCC4)c3)no2)cn1`, the cytotoxicity at 10 µM is -4.21%.
In the case of `CS(=O)(=O)CCNC(=O)C1(c2cccc(Cl)c2)CCCCC1`, the cytotoxicity at 10 µM was 8.68%.
Consider `CC(NC(=O)NCCCN(C)C)c1ccc2c(c1)CCC(=O)N2` (stereo unspecified), for which the cytotoxicity at 10 µM was -8.03%.
Take `CC(=O)N1N=C(c2ccco2)OC1C(=O)NCCc1ccc(F)cc1` (stereo unspecified): the cytotoxicity at 10 µM is -1.92%.
As to `CSc1nnc(N(CCC#N)CCC#N)s1`, the cytotoxicity at 10 µM came out at 8.95%.
For `CC(NC(=O)Nc1ccc(S(C)(=O)=O)cc1)c1ccc2c(c1)CC(=O)N2` (stereo unspecified), the cytotoxicity at 10 µM amounted to 0.0793%.
For `CCN(CC)c1ccc(-c2nc(-c3cccc(OC)c3OC)no2)cn1`, the cytotoxicity at 10 µM came out at 20%.
Turning to `COc1ccc(C(=O)NC[C@H]2COCc3nc4cc(C)ccc4n32)cc1`, the cytotoxicity at 10 µM was determined as 2.52%.
Consider `CC(NCCn1cccn1)c1ccccc1Cl` (stereo unspecified), for which the cytotoxicity at 10 µM was -5.03%.
Regarding `CCc1ccc(C2CCCN2C(=O)Cc2ccc(NC(C)=O)cc2)o1` (stereo unspecified), the cytotoxicity at 10 µM is -0.557%.
`COCCNc1nc2c(c(NCc3cnc(C)c(C)c3)n1)CCNCC2`: the cytotoxicity at 10 µM was -1.22%.
In the case of `CC(c1nc(C(C)(C)C)no1)N1CCN(Cc2ccco2)CC1` (stereo unspecified), the cytotoxicity at 10 µM was -5.02%.
In the case of `COc1ccc(C(=O)COc2coc(CN3CCCCC3)cc2=O)cc1`, the cytotoxicity at 10 µM worked out at 5.12%.
Regarding `c1ccc(CNc2ccccc2N2CCCC2)nc1`, the cytotoxicity at 10 µM is 10.9%.
As to `COc1ccc(C)cc1CN(Cc1ncc(C)o1)C1CCN(C)C1` (stereo unspecified), the cytotoxicity at 10 µM was -0.76%.
The figure for `CCCS(=O)(=O)N1CCC2(CN(c3cnn(C)c3)C(=O)CN2C)C1` (stereo unspecified) is -10.7%.
With `Cc1nn(C)c(C)c1-c1ccc(=O)n(C(C)C(=O)NC(C)(C)C)n1` (stereo unspecified), the cytotoxicity at 10 µM was 5.75%.
On to `C[C@@H]1CN(CCc2ccccc2)C[C@]12CCN(CC(=O)N(C)C)C2=O`, for which the cytotoxicity at 10 µM is -4.19%.
Then `CS(=O)(=O)CCC(=O)NC(Cc1ccccc1)C1CC1` (stereo unspecified), with 11.4%.
Then `CC(C)NC(=O)[C@@H]1Cc2[nH]cnc2CN1CCCc1ccccc1`, with 10.1%; and `O=C(O)C1(n2ccc(-c3ccco3)n2)CCN(Cc2cccnc2)CC1`, with -131%; and `CCC(C)N(C)CCNC(=O)NCc1cccc(-n2cncn2)c1` (stereo unspecified), with -8.1%.
As to `CN1CCN(CCOc2ccc(NC(=O)c3cnc[nH]3)cc2)CC1`, the cytotoxicity at 10 µM is 0.71%.
For the molecule `C[C@]1(O)CCN(Cc2cncs2)C[C@@H]1Oc1cccc(F)c1`, the cytotoxicity at 10 µM worked out at 6.06%.
As for `CNc1nc2cn(CCc3ccccc3)c(=O)c-2c[nH]1`, the cytotoxicity at 10 µM was found to be 7.77%.
Turning to `O=C(NCCc1nncn1C1CC1)c1cnn(Cc2ccccc2)c1`, the cytotoxicity at 10 µM was -2.36%.
The figure for `Cc1ccc(C2COCCN2C(=O)c2ccsc2)o1` (stereo unspecified) is -2.55%.
On to `O=C(NCC1COCCO1)c1csc(Cc2ccccc2)n1` (stereo unspecified), for which the cytotoxicity at 10 µM is -0.857%.
On to `CC(C)c1nnc2ccc(N3CCC(C(=O)O)CC3)nn12`, for which the cytotoxicity at 10 µM is -1.92%.
As to `Cc1ccc(-c2c(-c3ccccc3)ncn2CCCN2CCOCC2)o1`, the cytotoxicity at 10 µM worked out at 6.23%.
In the case of `CC(=O)N(C)CC(=O)Nc1cnc(-n2ccnc2)nc1`, the cytotoxicity at 10 µM was -9.69%.
Turning to `COc1cccc(CN(C)C(=O)Nc2ccc3c(c2)OCCO3)c1`, the cytotoxicity at 10 µM is -0.627%.
Then `CC(=O)NC1CCN(C(=O)c2cnc(COc3ccccc3)nc2O)C1` (stereo unspecified), with -5.3%.
Take `CCc1ncncc1C(=O)Nc1ccc2ccn(CCN(C)C)c2c1`: the cytotoxicity at 10 µM was found to be 6.11%.
The figure for `CCc1ccc(C(=O)Nc2ccc3c(c2)N(C)CCN(C)C3)o1` is -7.69%; for `O=C(N[C@H]1CN(c2nc(CO)cs2)C[C@@H]1C1CC1)C1CCCCC1` it is -0.464%; for `CCN(CC)[C@H]1C[C@@H](Cc2cc(CO)on2)C1(C)C` it is 9.12%.
Turning to `Cc1ccnc(NC(=O)CCNC(=O)c2ccccc2Cl)c1`, the cytotoxicity at 10 µM is -2.66%.
In the case of `COc1cc(CNC(=O)COC2CCCC2)ccc1O`, the cytotoxicity at 10 µM was -7.2%.
On to `O=C(Cn1ccc2c(Cl)cccc21)N[C@@H](C(=O)O)c1ccccc1`, for which the cytotoxicity at 10 µM amounted to 2.19%.
Turning to `COC(=O)CC(C)(C)CC(=O)N1CCC(C(F)(F)F)CC1`, the cytotoxicity at 10 µM amounted to 14.9%.
Regarding `COCCN1CC2(CCOCC2)c2cc(NC(=O)C3CC=CC3)ccc21`, the cytotoxicity at 10 µM was -109%.
The figure for `Nc1cc2c(nn1)CCN(C(=O)c1csc(-c3ccco3)n1)C2` is -2.79%; for `CN1CCN(c2ccc(C(=O)N3CCCC(c4ncc[nH]4)C3)cc2)CC1` (stereo unspecified) it is 4.15%; for `CCn1c(N)nc2cc(C(=O)N(C)Cc3cc(C(C)(C)C)n[nH]3)cnc21` it is 4.53%.
Then `CN(C)C(=O)CS(=O)(=O)Cc1cc(Cl)c2c(c1)OCCCO2`, with -5.08%.
The figure for `O=C(NCc1ccccc1)C1CN(c2ccccn2)CCO1` (stereo unspecified) is -2.44%; for `Cc1ccc(CN(C)Cc2nc3c(cnn3C)c(=O)[nH]2)o1` it is -0.972%.
With `Cc1nccn1-c1ccc(NS(=O)(=O)c2cnn(C)c2)cn1`, the cytotoxicity at 10 µM was -6.38%.
For `COCCN1CCCC1(C)c1nc(C)cc(N)n1` (stereo unspecified), the cytotoxicity at 10 µM is -3.73%.
Take `Cc1cnn(CC(=O)N2CCC(Nc3ccc(C)nn3)CC2)c1`: the cytotoxicity at 10 µM is -21.2%.
For `Cc1ccc(F)c(OC2(C(=O)O)CCN(C(=O)c3ccco3)CC2)c1`, the cytotoxicity at 10 µM amounted to 5.99%.
Then `Cc1cc(C2CCCN2Cc2cc(=O)n(C)c(=O)n2C)no1` (stereo unspecified), with -20.6%; and `CCOCC1CN(C(=O)c2cscn2)Cc2cn(C)nc21` (stereo unspecified), with -76.6%.
